The text below walks through data of ChEMBL document CHEMBL5329163, “N-Acylsulfonamide: a valuable moiety to design new sulfa drug analogues” (RSC Med Chem, 2023).

As a reminder, the MIC is the smallest concentration in the dilution series that meets the test's criterion for growth inhibition.

Converted amounts (≈) assume the structure as drawn. The source made the active and inactive calls.

The test system of data set [1] is Bacillus subtilis. The data set can be described thus: Antibacterial activity against Bacillus subtilis ATCC 6051 assessed as inhibition of bacterial growth incubated for 24 hrs by resazurin dye based broth microdilution method. The format is functional. The gist of the method:
(§1)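 CLSI broth microdilution in cation-adjusted Mueller Hinton broth, pH 7.4 (±0.2). Compounds dissolved in DMSO at 25.6 mg mL⁻¹ (stock), diluted to 1–256 µg mL⁻¹. Inoculum 5 × 10⁵ CFU mL⁻¹ final; 24 h at 37 °C, static. Resazurin 0.015% then added, 2–4 h more; wells staying blue read as above MIC. Sulfacetamide reference.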
For orientation: Alamar Blue is a resazurin reagent that responds to reducing activity.

For data set [2], the system named is Pseudomonas aeruginosa. Nature of the data set: Antibacterial activity against Pseudomonas aeruginosa ATCC 27853 assessed as inhibition of bacterial growth incubated for 24 hrs by resazurin dye based broth microdilution method. The format is functional. The method, boiled down: as §1
Data set [3] relates to Escherichia coli. Nature of the data set: Antibacterial activity against Escherichia coli ATCC 8739 assessed as inhibition of bacterial growth incubated for 24 hrs by resazurin dye based broth microdilution method. The format is functional. The gist of the method:
as §1

Data set [4] concerns Staphylococcus aureus. Nature of the data set: Antibacterial activity against Staphylococcus aureus CIP 107093 assessed as inhibition of bacterial growth incubated for 24 hrs by resazurin dye based broth microdilution method. In kind it is functional. The gist of the method:
as §1

For data set [5], the system named is HaCaT. Nature of the data set: Cytotoxicity against human HaCaT cells incubated for 24 hrs by CyQuant LDH assay. In kind it is toxicity, cell-based. The gist of the method: (§2)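 HaCaT (10% FCS) or Caco-2 (20% FCS) grown in DMEM with 1% penicillin–streptomycin, 37 °C, 5% CO₂. Seeded in 24-well plates, grown 72 h, rinsed with PBS, then exposed 24 h to compounds at MIC and ½ MIC in fresh DMEM. LDH release measured. Untreated and damaged-cell controls; two independent assays, at least 2 replicates, mean ± SEM.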

Data set [6] has as its system Caco-2. The data set can be described thus: Cytotoxicity against human Caco-2 cells incubated for 24 hrs by CyQuant LDH assay. In kind it is toxicity, cell-based. As to conditions: caco-2, 24 h. The gist of the method: as §2
The test system of data set [7] is Escherichia coli. The data set can be described thus: Antibiofilm activity against Escherichia coli ATCC 8739 assessed as inhibition of biofilm formation at 0.5 times of MIC by crystal violet staining based analysis relative to control. The format is functional. The gist of the method:
(§3)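 Overnight cultures inoculated into fresh LB with compound at ½ MIC and grown 24 h at 37 °C, static. Growth read at 580 nm. Medium discarded, wells rinsed with distilled water, stained with 0.1% crystal violet, dye solubilized in 30% acetic acid, OD 595 nm; uninoculated-control staining subtracted. At least three independent replicates, mean ± SEM; one-way ANOVA with Dunnett test.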

For data set [8], the system named is Pseudomonas aeruginosa. Nature of the data set: Antibiofilm activity against Pseudomonas aeruginosa ATCC 27853 assessed as inhibition of biofilm formation at 0.5 times of MIC by crystal violet staining based analysis relative to control. In kind it is functional. The method, boiled down: as §3
Data set [9] relates to Pseudomonas aeruginosa. The data set can be described thus: Antibacterial activity against Pseudomonas aeruginosa ATCC 27853 assessed as inhibition of bacterial growth at 1 to 256 ug/ml incubated for 24 hrs by resazurin dye based broth microdilution method. The note with it: dose 1-256 µg/ml. The format is functional, organism-based. The method, boiled down: as §1
In data set [10] the test system is Escherichia coli. The data set can be described thus: Antibacterial activity against Escherichia coli ATCC 8739 assessed as inhibition of bacterial growth at 1 to 256 ug/ml incubated for 24 hrs by resazurin dye based broth microdilution method. The format is functional, organism-based. As to conditions: dose 1-256 µg/ml. The gist of the method:
as §1

Data set [11] relates to Staphylococcus aureus. Nature of the data set: Antibacterial activity against Staphylococcus aureus CIP 107093 assessed as inhibition of bacterial growth at 1 to 256 ug/ml incubated for 24 hrs by resazurin dye based broth microdilution method. In kind it is functional, organism-based. As to conditions: dose 1-256 µg/ml. The gist of the method:
as §1

Data set [12] concerns Bacillus subtilis. The data set can be described thus: Antibacterial activity against Bacillus subtilis ATCC 6051 assessed as inhibition of bacterial growth at 1 to 256 ug/ml incubated for 24 hrs by resazurin dye based broth microdilution method. In kind it is functional, organism-based. As to conditions: dose 1-256 µg/ml. The method, boiled down:
as §1

In the case of `Nc1ccc(S(=O)(=O)NC(=O)c2ccc(C(F)(F)F)cc2)cc1`, the MIC in [1], in data set [2], in [3] and in data set [4] was greater than 256 µg/mL each time.

Take `COc1cccc(C(=O)NS(=O)(=O)c2ccc(N)cc2)c1`: the MIC in [1] was 256 µg/mL (≈ 836 µM); in [2], greater than 256 µg/mL; in data set [3], 32 µg/mL (≈ 104 µM); in data set [4], greater than 256 µg/mL. Also, the Activity result in data set [5] and in [6] was “Non-Toxic” throughout. Further, the “inhibition (INH)” value in data set [7] was 42%; in data set [8], 23%.

Consider `Nc1ccc(S(=O)(=O)NC(=O)c2ccc(Cl)cc2Cl)cc1`, for which the MIC in data set [1], in [2], in [3] and in data set [4] was greater than 256 µg/mL throughout.

On to `CC(=O)Nc1ccc(S(=O)(=O)NC(=O)c2ccc(Cl)cc2Cl)cc1`, for which the outcome in data set [9], in data set [10], in [11] and in [12] was inactive.

In the case of `CC(=O)Nc1ccc(S(=O)(=O)NC(=O)c2ccc([N+](=O)[O-])cc2)cc1`, the outcome in [9], in [10], in data set [11] and in data set [12] was inactive.

For the molecule `CC(=O)Nc1ccc(S(=O)(=O)NC(=O)c2ccc(C(F)(F)F)cc2)cc1`, the result in data set [9], in [10], in data set [11] and in data set [12] was inactive.

With `CC(=O)Nc1ccc(S(=O)(=O)NC(C)=O)cc1`, the outcome in data set [9], in data set [10], in [11] and in data set [12] was inactive.

`COc1cc(C(=O)NS(=O)(=O)c2ccc(N)cc2)ccc1[N+](=O)[O-]`: the MIC in data set [1], in data set [2], in data set [3] and in data set [4] was greater than 256 µg/mL throughout.

For the molecule `COc1cc(C(=O)NS(=O)(=O)c2ccc(NC(C)=O)cc2)ccc1[N+](=O)[O-]`, the result in data set [9], in data set [10], in data set [11] and in data set [12] was inactive.

Take `CC(=O)Nc1ccc(S(=O)(=O)NC(=O)c2ccccc2)cc1`: the outcome in [9], in data set [10], in [11] and in data set [12] was inactive.

Turning to `COc1ccccc1C(=O)NS(=O)(=O)c1ccc(N)cc1`, the MIC in data set [1] was 64 µg/mL (≈ 209 µM); in data set [2], greater than 256 µg/mL; in data set [3], 256 µg/mL (≈ 836 µM); in data set [4], 256 µg/mL (≈ 836 µM). In addition, the Activity result in data set [5] and in data set [6] was “Non-Toxic” each time. The result in data set [7] and in data set [8] was Active.

With `Nc1ccc(S(=O)(=O)NC(=O)c2ccc([N+](=O)[O-])cc2)cc1`, the MIC is 256 µg/mL (≈ 797 µM) in data set [1], greater than 256 µg/mL in data set [2], greater than 256 µg/mL in [3] and greater than 256 µg/mL in data set [4].

For the molecule `CC(=O)NS(=O)(=O)c1ccc(N)cc1` [SULFACETAMIDE], the MIC in data set [1] was 128 µg/mL (≈ 597 µM); in data set [2] it was greater than 256 µg/mL; in data set [3], 32 µg/mL (≈ 149 µM); in data set [4], 256 µg/mL (≈ 1190 µM). In addition, the Activity entry in [5] and in data set [6] was “Non-Toxic” throughout.

Regarding `COc1ccccc1C(=O)NS(=O)(=O)c1ccc(NC(C)=O)cc1`, the outcome in [9], in data set [10], in [11] and in [12] was inactive.

Turning to `Nc1ccc(S(=O)(=O)NC(=O)c2cc(F)c(F)c(F)c2)cc1`, the minimal inhibitory concentration (MIC) in data set [1], in data set [2], in data set [3] and in data set [4] was greater than 256 µg/mL each time.

Consider `Nc1ccc(S(=O)(=O)NC(=O)c2ccccc2)cc1` [SULFABENZAMIDE], for which the MIC was 128 µg/mL (≈ 463 µM) in data set [1], greater than 256 µg/mL in data set [2], 32 µg/mL (≈ 116 µM) in data set [3] and greater than 256 µg/mL in data set [4]. For the same molecule, the Activity entry in data set [5] and in data set [6] was “Non-Toxic” in each case. For the same molecule, the “inhibition (INH)” value in [7] came out at 30%; in [8], 14%.

Regarding `COc1cccc(C(=O)NS(=O)(=O)c2ccc(NC(C)=O)cc2)c1`, the result in data set [9], in data set [10], in data set [11] and in [12] was inactive.

Turning to `CC(=O)Nc1ccc(S(=O)(=O)NC(=O)c2cc(F)c(F)c(F)c2)cc1`, the outcome in data set [9], in data set [10], in data set [11] and in data set [12] was inactive.
